Data from ChEMBL document CHEMBL1140053, “Discovery of antimycobacterial spiro-piperidin-4-ones: an atom economic, stereoselective synthesis, and biological intervention” (J Med Chem, 2008).
Converted amounts (≈) assume the structure as drawn.

Key:
[1] = system: Mycobacterium tuberculosis; assay: Antimycobacterial activity against Mycobacterium tuberculosis H37Rv by agar dilution method; type: functional
[2] = system: Mycolicibacterium smegmatis; assay: Antimycobacterial activity against Mycobacterium smegmatis MC2 by agar dilution method; type: functional
[3] = system: Vero; assay: Cytotoxicity against african green monkey Vero cells after 72 hrs by MTT assay; type: cell-based; details: Chlorocebus sabaeus
[4] = system: Mycobacterium tuberculosis; assay: Antimycobacterial activity against Mycobacterium tuberculosis H37Rv ATCC 35801 infected in CD1 mouse assessed as bacterial load in lungs at 25 mg/kg, ip after 10 days; type: functional; details: route intraperitoneal
Method in brief: (§1)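 Six-week-old female CD-1 mice, six per group, infected via caudal vein with approximately 10⁷ viable organisms. Intraperitoneal dosing at 25 mg/kg began 10 days post-inoculation and continued for 10 days. At 35 days post-infection, spleens and right lungs were homogenized and plated in serial 10-fold dilutions on 7H10 agar, incubated at 37 °C, 4 weeks. CFU compared with vehicle-treated controls.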

[5] = system: Mycobacterium tuberculosis; assay: Antimycobacterial activity against Mycobacterium tuberculosis H37Rv ATCC 35801 infected in CD1 mouse assessed as bacterial load in spleen at 25 mg/kg, ip after 10 days; type: functional; details: route intraperitoneal; method in brief: as §1
[6] = Selectivity index, ratio of IC50 for african green monkey Vero cells to MIC for mycobacterium; type: functional
Method in brief: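 Selectivity index taken as IC50/MIC. IC50 comes from Vero cells exposed to serial dilutions up to 62.5 µg/mL for 72 h, with viability read by MTT conversion to formazan. MIC comes from agar dilution in Middlebrook 7H11 with OADC at pH 7.40, run in duplicate, and is the lowest concentration giving complete growth inhibition.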

Row | SMILES | MIC [1] [µg/mL] | MIC [2] [µg/mL] | IC50 [3] [µM] | log10cfu [4] | log10cfu [5] | Selectivity Index [6]
1 | CN1C/C(=C\c2ccc(F)cc2)C(=O)[C@]2(C1)[C@@H](c1ccc(F)cc1)CN(C)[C@@]21C(=O)Nc2ccccc21 | 6.27 (≈ 12.6 µM) | 50.1 (≈ 100 µM) | – | – | – | –
2 | CN1C/C(=C\c2ccc(Cl)cc2Cl)C(=O)[C@]2(C1)[C@@H](c1ccc(Cl)cc1Cl)[C@@H]1CCCN1[C@@]21C(=O)Nc2ccccc21 (racemic) | 19.9 (≈ 31.8 µM) | 79.7 (≈ 127 µM) | – | – | – | –
3 | COc1ccccc1/C=C1\CN(C)C[C@@]2(C1=O)[C@@H](c1ccccc1OC)[C@@H]1CCCN1[C@@]21C(=O)Nc2ccccc21 (racemic) | 0.71 (≈ 1.29 µM) | 2.84 (≈ 5.17 µM) | 114 | – | – | –
4 | CN1C/C(=C\c2cccs2)C(=O)[C@]2(C1)[C@@H](c1cccs1)CN(C)[C@@]21C(=O)Nc2ccccc21 (racemic) | 1.64 (≈ 3.45 µM) | 6.59 (≈ 13.9 µM) | 132 | – | – | –
5 | CN1C/C(=C\c2ccco2)C(=O)[C@]2(C1)[C@@H](c1ccco1)[C@@H]1CCCN1[C@@]21C(=O)Nc2ccccc21 (racemic) | 53.3 (≈ 114 µM) | 107 (≈ 227 µM) | – | – | – | –
6 | CN1C/C(=C\c2cccs2)C(=O)[C@]2(C1)[C@@H](c1cccs1)[C@@H]1CCCN1[C@@]21C(=O)Nc2ccccc21 (racemic) | 0.38 (≈ 0.757 µM) | 3.11 (≈ 6.2 µM) | 125 | – | – | –
7 | CN1C/C(=C\c2ccccc2Cl)C(=O)[C@]2(C1)[C@@H](c1ccccc1Cl)CN(C)[C@@]21C(=O)Nc2ccccc21 (racemic) | 0.17 (≈ 0.319 µM) | 1.47 (≈ 2.76 µM) | 117 | – | – | –
8 | CN1C/C(=C\c2ccc(F)cc2)C(=O)[C@]2(C1)[C@@H](c1ccc(F)cc1)[C@H](c1ccccc1)N[C@@]21C(=O)Nc2ccccc21 (racemic) | 0.07 (≈ 0.125 µM) | 0.69 (≈ 1.23 µM) | 111 | 6.01 | 5.2 | 1634
9 | CN1C/C(=C\c2cccc(F)c2)C(=O)[C@]2(C1)[C@@H](c1cccc(F)c1)CN(C)[C@@]21C(=O)Nc2ccccc21 (racemic) | 1.56 (≈ 3.12 µM) | 6.27 (≈ 12.6 µM) | 125 | – | – | –
10 | CN1C/C(=C\c2ccc(Cl)cc2)C(=O)[C@]2(C1)[C@@H](c1ccc(Cl)cc1)[C@@H]1CCCN1[C@@]21C(=O)Nc2ccccc21 (racemic) | 22.7 (≈ 40.7 µM) | 90.9 (≈ 163 µM) | – | – | – | –
11 | CN1C/C(=C\c2ccccc2Cl)C(=O)[C@]2(C1)[C@@H](c1ccccc1Cl)[C@@H]1CCCN1[C@@]21C(=O)Nc2ccccc21 (racemic) | 0.35 (≈ 0.627 µM) | 5.69 (≈ 10.2 µM) | 114 | – | – | –
12 | CN1C/C(=C\c2ccc(Cl)cc2Cl)C(=O)[C@]2(C1)[C@@H](c1ccc(Cl)cc1Cl)CN(C)[C@@]21C(=O)Nc2ccccc21 (racemic) | 1.29 (≈ 2.15 µM) | 5.21 (≈ 8.66 µM) | 104 | – | – | –
13 | CN1C/C(=C\c2ccccc2)C(=O)[C@]2(C1)[C@@H](c1ccccc1)[C@H](c1ccccc1)N[C@@]21C(=O)Nc2ccccc21 (racemic) | 0.74 (≈ 1.41 µM) | 2.97 (≈ 5.65 µM) | 119 | – | – | –
14 | CN1C/C(=C\c2ccco2)C(=O)[C@]2(C1)[C@@H](c1ccco1)[C@H](c1ccccc1)N[C@@]21C(=O)Nc2ccccc21 (racemic) | 24.8 (≈ 49 µM) | 49.5 (≈ 97.9 µM) | – | – | – | –
15 | CN1C/C(=C\c2cccc(F)c2)C(=O)[C@]2(C1)[C@@H](c1cccc(F)c1)[C@H](c1ccccc1)N[C@@]21C(=O)Nc2ccccc21 (racemic) | 2.78 (≈ 4.95 µM) | 5.58 (≈ 9.94 µM) | 111 | – | – | –
16 | Cc1ccc(/C=C2\CN(C)C[C@@]3(C2=O)[C@@H](c2ccc(C)cc2)[C@H](c2ccccc2)N[C@@]32C(=O)Nc3ccccc32)cc1 (racemic) | 0.71 (≈ 1.28 µM) | 2.82 (≈ 5.09 µM) | 113 | – | – | –
17 | COc1ccc(/C=C2\CN(C)C[C@@]3(C2=O)[C@@H](c2ccc(OC)cc2)[C@H](c2ccccc2)N[C@@]32C(=O)Nc3ccccc32)cc1 (racemic) | 0.67 (≈ 1.14 µM) | 1.33 (≈ 2.27 µM) | 107 | – | – | –
18 | CN1C/C(=C\c2ccc(Cl)cc2Cl)C(=O)[C@]2(C1)[C@@H](c1ccc(Cl)cc1Cl)[C@H](c1ccccc1)N[C@@]21C(=O)Nc2ccccc21 (racemic) | 2.35 (≈ 3.54 µM) | 9.43 (≈ 14.2 µM) | 94.3 | – | – | –
19 | CN1C/C(=C\c2ccc(Cl)cc2)C(=O)[C@]2(C1)[C@@H](c1ccc(Cl)cc1)[C@H](c1ccccc1)N[C@@]21C(=O)Nc2ccccc21 (racemic) | 5.27 (≈ 8.86 µM) | 42.1 (≈ 70.8 µM) | – | – | – | –
20 | COc1ccc(/C=C2\CN(C)C[C@@]3(C2=O)[C@@H](c2ccc(OC)cc2)[C@@H]2CCCN2[C@@]32C(=O)Nc3ccccc32)cc1 (racemic) | 5.7 (≈ 10.4 µM) | 45.5 (≈ 82.8 µM) | – | – | – | –
21 | COc1ccccc1/C=C1\CN(C)C[C@@]2(C1=O)[C@@H](c1ccccc1OC)[C@H](c1ccccc1)N[C@@]21C(=O)Nc2ccccc21 (racemic) | 1.33 (≈ 2.27 µM) | 1.33 (≈ 2.27 µM) | 107 | – | – | –

Row | SMILES | MIC [1] [µg/mL] | MIC [2] [µg/mL] | IC50 [3] [µM] | log10cfu [4] | log10cfu [5] | Selectivity Index [6]
22 | CN1C/C(=C\c2ccccc2Cl)C(=O)[C@]2(C1)[C@@H](c1ccccc1Cl)[C@H](c1ccccc1)N[C@@]21C(=O)Nc2ccccc21 (racemic) | 2.63 (≈ 4.42 µM) | 10.5 (≈ 17.7 µM) | 105 | – | – | –
23 | CN1C/C(=C\c2cccc3ccccc23)C(=O)[C@]2(C1)[C@@H](c1cccc3ccccc13)[C@@H]1CCCN1[C@@]21C(=O)Nc2ccccc21 (racemic) | 2.65 (≈ 4.49 µM) | 10.6 (≈ 18 µM) | 106 | – | – | –
24 | CN1C/C(=C\c2cccc3ccccc23)C(=O)[C@]2(C1)[C@@H](c1cccc3ccccc13)CN(C)[C@@]21C(=O)Nc2ccccc21 (racemic) | 11.1 (≈ 19.7 µM) | 22.2 (≈ 39.4 µM) | – | – | – | –
25 | Cc1ccccc1/C=C1\CN(C)C[C@@]2(C1=O)[C@@H](c1ccccc1C)[C@H](c1ccccc1)N[C@@]21C(=O)Nc2ccccc21 (racemic) | 2.82 (≈ 5.09 µM) | 11.3 (≈ 20.4 µM) | 113 | – | – | –
26 | CN1C/C(=C\c2cccc3ccccc23)C(=O)[C@]2(C1)[C@@H](c1cccc3ccccc13)[C@H](c1ccccc1)N[C@@]21C(=O)Nc2ccccc21 (racemic) | 5.01 (≈ 8.01 µM) | 20 (≈ 32 µM) | – | – | – | –
27 | CN1C/C(=C\c2cccs2)C(=O)[C@]2(C1)[C@@H](c1cccs1)[C@H](c1ccccc1)N[C@@]21C(=O)Nc2ccccc21 (racemic) | 11.6 (≈ 21.6 µM) | 11.6 (≈ 21.6 µM) | – | – | – | –
28 | CN1C/C(=C\c2cccc(F)c2)C(=O)[C@]2(C1)[C@@H](c1cccc(F)c1)[C@@H]1CCCN1[C@@]21C(=O)Nc2ccccc21 (racemic) | 5.96 (≈ 11.3 µM) | 23.8 (≈ 45.3 µM) | – | – | – | –
29 | Cc1ccc(/C=C2\CN(C)C[C@@]3(C2=O)[C@@H](c2ccc(C)cc2)CN(C)[C@@]32C(=O)Nc3ccccc32)cc1 (racemic) | 6.37 (≈ 13 µM) | 50.9 (≈ 104 µM) | – | – | – | –
30 | CN1C/C(=C\c2ccccc2)C(=O)[C@]2(C1)[C@@H](c1ccccc1)[C@@H]1CCCN1[C@@]21C(=O)Nc2ccccc21 (racemic) | 25.6 (≈ 52.2 µM) | 102 (≈ 209 µM) | – | – | – | –
31 | COc1ccc(/C=C2\CN(C)C[C@@]3(C2=O)[C@@H](c2ccc(OC)cc2)CN(C)[C@@]32C(=O)Nc3ccccc32)cc1 (racemic) | 0.75 (≈ 1.43 µM) | 2.98 (≈ 5.69 µM) | 120 | – | – | –
32 | Cc1ccc(/C=C2\CN(C)C[C@@]3(C2=O)[C@@H](c2ccc(C)cc2)[C@@H]2CCCN2[C@@]32C(=O)Nc3ccccc32)cc1 (racemic) | 12.1 (≈ 23.4 µM) | 24.2 (≈ 46.7 µM) | – | – | – | –
33 | Cc1ccccc1/C=C1\CN(C)C[C@@]2(C1=O)[C@@H](c1ccccc1C)[C@@H]1CCCN1[C@@]21C(=O)Nc2ccccc21 (racemic) | 12.1 (≈ 23.4 µM) | 24.2 (≈ 46.7 µM) | – | – | – | –
34 | COc1ccccc1/C=C1\CN(C)C[C@@]2(C1=O)[C@@H](c1ccccc1OC)CN(C)[C@@]21C(=O)Nc2ccccc21 (racemic) | 0.36 (≈ 0.688 µM) | 2.98 (≈ 5.69 µM) | 120 | – | – | –
35 | CN1C/C(=C\c2ccc(F)cc2)C(=O)[C@]2(C1)[C@@H](c1ccc(F)cc1)[C@@H]1CCCN1[C@@]21C(=O)Nc2ccccc21 (racemic) | 2.97 (≈ 5.65 µM) | 23.8 (≈ 45.3 µM) | 119 | – | – | –
36 | CN1C/C(=C\c2ccc(Cl)cc2)C(=O)[C@]2(C1)[C@@H](c1ccc(Cl)cc1)CN(C)[C@@]21C(=O)Nc2ccccc21 (racemic) | 2.93 (≈ 5.5 µM) | 5.88 (≈ 11 µM) | 117 | – | – | –
37 | CN1C/C(=C\c2ccccc2)C(=O)[C@]2(C1)[C@@H](c1ccccc1)CN(C)[C@@]21C(=O)Nc2ccccc21 (racemic) | 13.5 (≈ 29.1 µM) | 54 (≈ 116 µM) | – | – | – | –
38 | CN1C/C(=C\c2ccco2)C(=O)[C@]2(C1)[C@@H](c1ccco1)CN(C)[C@@]21C(=O)Nc2ccccc21 (racemic) | 1.76 (≈ 3.97 µM) | 0.88 (≈ 1.98 µM) | 141 | – | – | –
39 | Cc1ccccc1/C=C1\CN(C)C[C@@]2(C1=O)[C@@H](c1ccccc1C)CN(C)[C@@]21C(=O)Nc2ccccc21 (racemic) | 0.39 (≈ 0.793 µM) | 1.59 (≈ 3.23 µM) | 127 | – | – | –
40 | O=C(O)c1cn(C2CC2)c2cc(N3CCNCC3)c(F)cc2c1=O [CIPROFLOXACIN] | – | 2.35 (≈ 7.09 µM) | – | – | – | –
41 | NNC(=O)c1ccncc1 [ISONIAZID] | 0.36 (≈ 2.63 µM) | 45.6 (≈ 332 µM) | – | 5.61 | 4.92 | –
